# ChEMBL document CHEMBL3228016, “Antiallergy agents. 1. 1,6-Dihydro-6-oxo-2-phenylpyrimidine-5-carboxylic acids and esters” (1979)
# Experiments:
# Format in all cases: functional
# Settings in all cases: read-out: ID50 (the source's name)
# [1] = tested on: Rattus norvegicus; assay: Antiallergic activity in po dosed Sprague-Dawley rat passive cutaneous analphylaxis model assessed as inhibition of allergic response administered 10 mins prior to antigen challenge
# How it was run: (§1)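 Modified Ovary rat passive cutaneous anaphylaxis screen in male Sprague-Dawley rats, with 24 h between sensitization and antigen challenge. Acidic compounds were dissolved in aqueous NaHCO3 where possible; others were suspended in aqueous sodium citrate with Tween 40/sodium carboxymethylcellulose. Dosing was iv 1 min or po 10 min before challenge. ID50 is the dose giving 50% inhibition of the response; significance was p ≤ 0.05 by Student's t test.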
# [2] = tested on: Rattus norvegicus; assay: Antiallergic activity in iv dosed Sprague-Dawley rat passive cutaneous analphylaxis model assessed as inhibition of allergic response administered at the time of antigen challenge
# How it was run: (§2)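 Male Sprague-Dawley rat passive cutaneous anaphylaxis (modified Ovary method), with a 24 h sensitization-to-challenge interval. The agent was dissolved in saline and given iv at the time of antigen challenge or po 30 min before challenge. The dose inhibiting the response by 50% was determined; significance was p ≤ 0.05 by Student's t test.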
# [3] = tested on: Rattus norvegicus; assay: Antiallergic activity in po dosed Sprague-Dawley rat passive cutaneous analphylaxis model assessed as inhibition of allergic response administered 30 mins prior to antigen challenge; how it was run: as §2
# [4] = tested on: Rattus norvegicus; assay: Antiallergic activity in iv dosed Sprague-Dawley rat passive cutaneous analphylaxis model assessed as inhibition of allergic response administered 1 min prior to antigen challenge; how it was run: as §1
Compound,ED50 [1] [mg/kg],other results
CCOC(=O)c1cnc(-c2ccccc2)nc1OC,> 5,–
CCOC(=O)c1cnc(-c2ccccc2O)[nH]c1=O,5,–
O=C(O)c1cnc(-c2ccccc2OCc2ccccc2)[nH]c1=O,5,–
CCOC(=O)c1ccc(OCC)c(-c2ncc(C(=O)OCC)c(=O)[nH]2)c1,1,–
CCOC(=O)C(=O)Nc1ccc(OCC)c(-c2ncc(C(=O)OCC)c(=O)[nH]2)c1,5,–
CCOC(=O)c1cnc(-c2cc(N)ccc2OCC)[nH]c1=O,0.5,–
CCOC(=O)c1cnc(-c2cc(OC)ccc2OC)[nH]c1=O,5,–
CCOC(=O)c1cnc(-c2cccc(OC)c2)nc1O,10,–
O=C([O-])c1cc(=O)c2c(OCC(O)COc3cccc4oc(C(=O)[O-])cc(=O)c34)cccc2o1.[Na+].[Na+] [CROMOLYN SODIUM],–,ED50 [2]: 0.3 mg/kg; ED50 [3]: ≥ 30 mg/kg
CCOC(=O)c1cnc(-c2cc(Cl)ccc2OCC)[nH]c1=O,0.5,–
CCOC(=O)c1cnc(-c2ccccc2OCC(C)C)[nH]c1=O,3,–
Cn1c(-c2ccccc2)ncc(C(=O)O)c1=O,50,–
Nc1ccccc1-c1ncc(C(=O)O)c(=O)[nH]1,50,–
C[S+]([O-])c1ccccc1-c1ncc(C(=O)O)c(=O)[nH]1 (configuration not stated),> 5,–
CCOc1ccccc1-c1nc(=O)c(C(=O)O)cn1C,> 40,–
CCOc1ccc(S(=O)(=O)N(C)C(C)C)cc1-c1ncc(C(=O)O)c(=O)[nH]1,> 10,–
CCOc1ccc(S(=O)(=O)N(C)C)cc1-c1ncc(C(=O)O)c(=O)[nH]1,> 50,–
CCOc1ccc(Cl)cc1-c1ncc(C(=O)O)c(=O)[nH]1,0.5,–
CCOc1ccc(C(=O)O)cc1-c1ncc(C(=O)O)c(=O)[nH]1,25,–
CCCCOc1ccccc1-c1ncc(C(=O)OCC)c(=O)[nH]1,0.5,–
CCSc1ccccc1-c1ncc(C(=O)O)c(=O)[nH]1,25,–
CCOC(=O)c1cnc(-c2ccc(Cl)cc2)[nH]c1=O,> 30,–
CCOC(=O)c1cnc(-c2ccccc2SC)[nH]c1=O,> 25,–

Compound,ED50 [1] [mg/kg],other results
CCOC(=O)c1cnc(-c2ccccc2OCC)[nH]c1=O,2,–
O=C(O)c1cnc(-c2cccc(C(F)(F)F)c2)[nH]c1=O,33,–
CCOC(=O)c1cnc(-c2cccc(OCC)c2)[nH]c1=O,50,–
CCOC(=O)c1cnc(-c2cccc(C(F)(F)F)c2)[nH]c1=O,50,–
COc1ccc(-c2ncc(C(=O)O)c(=O)[nH]2)cc1,> 5,–
COc1ccc(OC)c(-c2ncc(C(=O)O)c(=O)[nH]2)c1,1,–
CCOC(=O)c1cnc(-c2ccccc2OC(C)C)[nH]c1=O,2,–
CCOC(=O)c1cnc(-c2cc(S(N)(=O)=O)ccc2OCC)[nH]c1=O,50,–
CC1Cc2cccc(-c3ncc(C(=O)O)c(=O)[nH]3)c2O1 (racemic),5,–
CCOC(=O)c1cnc(-c2cc(OC)ccc2OCC)[nH]c1=O,0.3,–
CCOc1ccccc1-c1ncc(C(=O)O)c(=O)n1C,> 50,–
CCOC(=O)c1cnc(-c2cc(S(=O)(=O)N(C)C)ccc2OCC)[nH]c1=O,50,–
CCCOc1ccccc1-c1ncc(C(=O)O)c(=O)[nH]1,0.9,–
COc1ccc(-c2ncc(C(=O)O)c(=O)[nH]2)c(OC)c1,5,–
CCOc1ccccc1-c1ncc(C(=O)O)c(=O)[nH]1,0.5,ED50 [4]: 0.07 mg/kg
O=C(O)c1cnc(-c2ccccc2[N+](=O)[O-])[nH]c1=O,> 50,–
CCCCCOc1ccccc1-c1ncc(C(=O)O)c(=O)[nH]1,3,–
CCCCOc1ccccc1-c1ncc(C(=O)O)c(=O)[nH]1,0.5,–
C=CCOc1ccccc1-c1ncc(C(=O)O)c(=O)[nH]1,0.5,–
CCCOc1ccccc1-c1ncc(C(=O)OCC)c(=O)[nH]1,5,–
CCOC(=O)c1cnc(-c2ccccc2OCc2ccccc2)[nH]c1=O,> 5,–
CCOC(=O)c1cnc(-c2ccccc2OCC)n(C)c1=O,> 40,–
CCOC(=O)c1cnc(-c2ccc(C(F)(F)F)cc2)[nH]c1=O,> 5,–

Compound,ED50 [1] [mg/kg],other results
O=C(O)c1cnc(-c2ccccc2Cl)[nH]c1=O,5,–
CCOC(=O)c1cnc(-c2ccc(OC)cc2)[nH]c1=O,30,–
CCOC(=O)c1cnc(-c2ccc(OC)cc2OC)[nH]c1=O,5,–
CSc1ccccc1-c1ncc(C(=O)O)c(=O)[nH]1,> 20,–
COc1ccccc1-c1ncc(C(=O)O)c(=O)[nH]1,10,–
CCOC(=O)c1cnc(-c2cc(S(=O)(=O)N(C)C(C)C)ccc2OCC)[nH]c1=O,> 10,–
CCOc1ccc(N(C)C)cc1-c1ncc(C(=O)O)c(=O)[nH]1,0.3,–
O=C(O)c1cnc(-c2ccccc2F)[nH]c1=O,5,–
CCOc1ccc(S(=O)(=O)N(CC)CC)cc1-c1ncc(C(=O)O)c(=O)[nH]1,40,–
C=CCc1cccc(-c2ncc(C(=O)O)c(=O)[nH]2)c1O,> 0.5,–
CCOC(=O)c1cnc(-c2cc([N+](=O)[O-])ccc2OCC)[nH]c1=O,5,–
CC(C)COc1ccccc1-c1ncc(C(=O)O)c(=O)[nH]1,0.5,–
CCOC(=O)c1cnc(-c2cc(S(=O)(=O)N(CC)CC)ccc2OCC)[nH]c1=O,10,–
O=C(O)c1cnc(-c2ccc(C(F)(F)F)cc2)[nH]c1=O,> 5,–
O=C(O)c1cnc(-c2ccc(Cl)cc2)[nH]c1=O,5,–
CCOC(=O)c1cnc(-c2ccccc2)nc1O,> 20,–
CCCOc1ccc(OC)cc1-c1ncc(C(=O)OCC)c(=O)[nH]1,0.7,–
CCOc1ccc(OC)cc1-c1ncc(C(=O)O)c(=O)[nH]1,0.2,–
O=C(O)c1cnc(-c2ccccc2)[nH]c1=O,50,–
CCCCCOc1ccccc1-c1ncc(C(=O)OCC)c(=O)[nH]1,2,–
CCCOc1ccc(OC)cc1-c1ncc(C(=O)O)c(=O)[nH]1,0.3,–
CCOC(=O)c1cnc(-c2cccc3c2OC(C)C3)[nH]c1=O (racemic),5,–
COc1nc(-c2ccccc2)ncc1C(=O)O,> 10,–

Compound,ED50 [1] [mg/kg],other results
CCOC(=O)c1cnc(-c2ccccc2OC(C)CC)[nH]c1=O (configuration not stated),0.5,–
CCC(C)Oc1ccccc1-c1ncc(C(=O)O)c(=O)[nH]1 (configuration not stated),0.5,–
CCOC(=O)c1cnc(-c2ccccc2F)[nH]c1=O,> 10,–
CCOc1ccc(N)cc1-c1ncc(C(=O)O)c(=O)[nH]1,1.2,–
CCOc1ccccc1-c1ncc(C(=O)O)c(OC)n1,> 5,–
COc1cccc(-c2ncc(C(=O)O)c(=O)[nH]2)c1,10,–
CCOC(=O)c1cnc(-c2ccccc2OCC2CC2)[nH]c1=O,0.3,–
CCOC(=O)C(=O)Nc1ccc(OCC)c(-c2ncc(C(=O)O)c(=O)[nH]2)c1,25,–
CCOc1ccc(S(N)(=O)=O)cc1-c1ncc(C(=O)O)c(=O)[nH]1,> 50,–
C=CCOc1ccccc1-c1ncc(C(=O)OCC)c(=O)[nH]1,0.5,–
CCOC(=O)c1cnc(-c2ccccc2Cl)[nH]c1=O,5,–
CCOC(=O)c1cnc(-c2cc([N+](=O)[O-])cc([N+](=O)[O-])c2OCC)[nH]c1=O,> 50,–
CCOC(=O)c1cn(C)c(-c2ccccc2OCC)nc1=O,–,ED50 [4]: > 1 mg/kg
CCOc1cccc(-c2ncc(C(=O)O)c(=O)[nH]2)c1,5,–
O=C(O)c1cnc(-c2ccccc2O)[nH]c1=O,> 5,–
CC(C)Oc1ccccc1-c1ncc(C(=O)O)c(=O)[nH]1,0.8,–
O=C(O)c1cnc(-c2ccccc2OCC2CC2)[nH]c1=O,0.1,–
CCOC(=O)c1cnc(-c2ccccc2OC)[nH]c1=O,10,–
CCOc1ccc([N+](=O)[O-])cc1-c1ncc(C(=O)O)c(=O)[nH]1,25,–
CCOC(=O)c1cnc(-c2ccccc2)n(C)c1=O,> 5,–
CCOC(=O)c1cnc(-c2ccccc2SCC)[nH]c1=O,> 5,–
